Target in the first test: not listed separately
As to the kind of experiment: Inhibition of dephosphorylated glycogen phosphorylase.
Settings: not given
One may read the IC50 as the point on the concentration scale where inhibition reaches its midpoint. High values mean weaker potency, low ones greater potency. Regarding `O=c1cc(-c2ccc(O)c(O)c2)oc2c(O)c(O)cc(O)c12` [HYPOLAETIN], the 50% inhibitory concentration (IC50) was determined as 15700 nM.
Take `O=c1cc(-c2ccc(O)c(O)c2)oc2cc(O)c(O)c(O)c12` [6-HYDROXYLUTEOLIN]: the IC50 came to 11600 nM.
Take `O=c1c(O)c(-c2ccc(O)c(O)c2)oc2cc(O)c(O)c(O)c12` [QUERCETAGETIN]: the IC50 amounted to 9700 nM.

A further test has as its system HepG2. As to the kind of experiment: Induction of ACC phosphorylation in human HepG2 cells after 2 hrs by Western blot analysis. The class given is cell-based.
Settings: not given
Summed up:
(§1)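 HepG2 in 12-well plates exposed to increasing doses for 2 h. Lysed on ice in RIPA buffer (pH 7.2) with phosphatase and protease inhibitors. Run on 7.5% SDS-PAGE and blotted to PVDF. Blocked 1 h in 5% BSA, primary antibodies overnight at 4 °C, secondary 1 h at room temperature. Chemiluminescent detection. Means ± SE of 3 independent experiments.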
For orientation: In western blotting, separated proteins are transferred to a membrane and probed.
Regarding `N#Cc1ccc(/C=C/C(=O)COc2c(-c3ccc(O)cc3)oc3cc(O)cc(O)c3c2=O)cc1`, the Activity entry is “Dose-dependent effect”.

A further test has as its system HepG2. As to the kind of experiment: Increase in glucose consumption in insulin-resistant human HepG2 cells after 24 hrs. The class given is functional, cell-based. The note with it: HepG2, 24 h. The gist of the method:
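HepG2 grown in high-glucose DMEM with 10% FBS, then plated 24 h. Made insulin-resistant with 10^-7 M insulin for 36 h in serum-free, phenol red-free high-glucose DMEM. Washed, then exposed to test agents at several concentrations for 24 h. Medium glucose measured by kit. Consumption gain expressed as % over the insulin-resistant model group. EC50 derived.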
A word on the EC50: it is the concentration at which the effect is half-maximal. In turn, `CCOc1ccc(/C=C/C(=O)COc2c(-c3ccc(O)cc3)oc3cc(O)cc(O)c3c2=O)cc1` came in with an EC50 of 42 nM.
`CC(C)c1ccc(/C=C/C(=O)COc2c(-c3ccc(O)cc3)oc3cc(O)cc(O)c3c2=O)cc1` showed a 50% effective concentration (EC50) of 15 nM.
Take `O=C(/C=C/c1ccc(C(F)(F)F)cc1)COc1c(-c2ccc(O)cc2)oc2cc(O)cc(O)c2c1=O`: the EC50 is > 20000 nM.
With `COc1ccc(/C=C/C(=O)COc2c(-c3ccc(O)cc3)oc3cc(O)cc(O)c3c2=O)cc1Br`, the EC50 was > 20000 nM.
The compound `COc1cc(/C=C/C(=O)COc2c(-c3ccc(O)cc3)oc3cc(O)cc(O)c3c2=O)ccc1O` gave an EC50 of 6190 nM.
Consider `O=C(/C=C/c1ccc(Cl)cc1)COc1c(-c2ccc(O)cc2)oc2cc(O)cc(O)c2c1=O`, for which the 50% effective concentration (EC50) came out at 1080 nM.
As for `O=C(/C=C/c1ccc(O)cc1)OC[C@H]1O[C@@H](Oc2c(-c3ccc(O)cc3)oc3cc(O)cc(O)c3c2=O)[C@H](O)[C@@H](O)[C@@H]1O` [TILIROSIDE], the midpoint of the response, the EC50, lay at 155 nM.
For the compound `CCCCCCCCOc1ccc(/C=C/C(=O)COc2c(-c3ccc(O)cc3)oc3cc(O)cc(O)c3c2=O)cc1`, the 50% effective concentration (EC50) was > 20000 nM.
With `CCCCCCOc1ccc(/C=C/C(=O)COc2c(-c3ccc(O)cc3)oc3cc(O)cc(O)c3c2=O)cc1`, the EC50 is > 20000 nM.
In turn, `Cc1ccc(/C=C/C(=O)COc2c(-c3ccc(O)cc3)oc3cc(O)cc(O)c3c2=O)cc1` registered an EC50 of 10 nM.
On to `O=C(/C=C/c1ccc(Cl)c(Cl)c1)COc1c(-c2ccc(O)cc2)oc2cc(O)cc(O)c2c1=O`, for which it took 2590 nM to reach a half-maximal effect (EC50).
Consider `O=C(/C=C/c1ccc(O)c(Cl)c1)COc1c(-c2ccc(O)cc2)oc2cc(O)cc(O)c2c1=O`, for which the concentration for a half-maximal effect (EC50) worked out at 3560 nM.
On the same count and under the same terms, the figure for `O=C(/C=C/c1ccc(Br)cc1)COc1c(-c2ccc(O)cc2)oc2cc(O)cc(O)c2c1=O` is 393 nM.
On to `COc1ccc(/C=C/C(=O)COc2c(-c3ccc(O)cc3)oc3cc(O)cc(O)c3c2=O)cc1O`, for which a half-maximal response (EC50) required 5070 nM.
`O=C(/C=C/c1ccc(F)cc1)COc1c(-c2ccc(O)cc2)oc2cc(O)cc(O)c2c1=O`: a half-maximal effect (EC50) was put at 669 nM.
The same measure, in the same setting: the value for `COc1ccc(/C=C/C(=O)COc2c(-c3ccc(O)cc3)oc3cc(O)cc(O)c3c2=O)cc1` was 149 nM; that for `O=C(/C=C/c1ccc(OCc2ccccc2)cc1)COc1c(-c2ccc(O)cc2)oc2cc(O)cc(O)c2c1=O` was 658 nM.
On the same count and under the same terms, the figure for `O=C(/C=C/c1ccc(O)cc1)COc1c(-c2ccc(O)cc2)oc2cc(O)cc(O)c2c1=O` is 368 nM; for `CCCCOc1ccc(/C=C/C(=O)COc2c(-c3ccc(O)cc3)oc3cc(O)cc(O)c3c2=O)cc1` it is > 20000 nM.
As for `O=C(/C=C/c1ccccc1)COc1c(-c2ccc(O)cc2)oc2cc(O)cc(O)c2c1=O`, the 50% effective concentration (EC50) amounted to 473 nM.
Regarding `CSc1ccc(/C=C/C(=O)COc2c(-c3ccc(O)cc3)oc3cc(O)cc(O)c3c2=O)cc1`, the half-maximal effective concentration (EC50) is > 20000 nM.
For `N#Cc1ccc(/C=C/C(=O)COc2c(-c3ccc(O)cc3)oc3cc(O)cc(O)c3c2=O)cc1`, the EC50 was determined as 3 nM.
As to `COc1cc(/C=C/C(=O)COc2c(-c3ccc(O)cc3)oc3cc(O)cc(O)c3c2=O)ccc1OCc1ccccc1`, the EC50 was > 20000 nM.
As for `CN(C)C(=N)NC(=N)N` [METFORMIN], the 50% effective concentration (EC50) stood at 270 nM.
As for `CC(C)(C)c1ccc(/C=C/C(=O)COc2c(-c3ccc(O)cc3)oc3cc(O)cc(O)c3c2=O)cc1`, the concentration giving a half-maximal response (EC50) worked out at 13 nM.

A further test has as its target AMP-activated protein kinase, AMPK (Homo sapiens) (UniProt P54646+O43741+P54619+Q9UGJ0+Q9Y478+Q13131+Q9UGI9). As to the kind of experiment: Induction of AMPK phosphorylation in human HepG2 cells after 2 hrs by Western blot analysis.
Settings: not given
The class given is cell-based. Summed up: as §1
In the case of `N#Cc1ccc(/C=C/C(=O)COc2c(-c3ccc(O)cc3)oc3cc(O)cc(O)c3c2=O)cc1`, the Activity entry was “Dose-dependent effect”.

The record behind these values is ChEMBL document CHEMBL1828618, “Synthesis and biological activity of novel tiliroside derivants” (Eur J Med Chem, 2011).
